Molecules are shown by their SMILES. Like-named read-outs stand apart in the source and are kept apart here.

In data set [1] the test system is various cancer cell lines. Conditions: literature values for various cancer cell lines; ref Chauffert & Dimanche-Boitrel 1998; Lee et al. 2008; Meli et al. 2012; cited from earlier work.
For data set [2], the system named is ReNcell CX neural progenitor cell line. Conditions: cited from earlier work.
Data set [3] deals with ReNcell VM cells. Nature of the data set: Cytotoxicity in 2D ReNcell VM cultures, 96-well plate format. Type of data set: cell-based. Conditions: Homo sapiens. The essentials:
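Human neural stem cells seeded at 5,000 cells/well and left to attach for at least 5 h. Doses made by 4-fold serial dilution from the highest dose, each holding 0.5% DMSO vehicle. Viability read by MTT: 2.5 mg/ml MTT solution added, 3 h under culture conditions, supernatant removed, formazan dissolved in DMSO, absorbance at 590 nm with 690 nm reference.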

Data set [4] concerns ReNcell VM cells. The data set is classed as cell-based, human.
For data set [5], the system named is ReNcell VM differentiated progeny (astrocytic phenotype). Type of data set: cell-based, human.
Data set [6] relates to Hep3B. Conditions: when P450 metabolism was absent; ref Lee et al. 2008; cited from earlier work.

The IC50 is the concentration that inhibits the measured activity by half. As for `O=c1[nH]cc(F)c(=O)[nH]1` [5-Fluorouracil, 5-fluorouracil], the IC50 in data set [1] is 1 to 85 µM. Besides, in data set [2] (non-differentiated, 2D well plate, after 24 h of incubation with the drug, ref Breier et al. 2008a), the “effect on proliferation and viability” value is “inhibited proliferation without affecting viability”.

Regarding `CC(=O)Nc1ccc(O)cc1` [Acetaminophen, acetaminophen], the IC50 was 1760 µM in data set [3] and 2.4 mM in data set [4] (Homo sapiens, ReNcell VM). Further, the “viability of the cells below the hepatotoxic range of concentrations” value in data set [4] (hNSC line, concentrations below ~0.2 – 1 mM) is reported as “remains unaffected”; in data set [5] (differentiated progeny, concentrations below ~0.2 – 1 mM), “remains unaffected”. For the same compound, in data set [6], the toxicity entry is “non-toxic”.

Consider `[Cl][Cd][Cl]` [CdCl, cadmium chloride hydrate], for which the IC50 in data set [4] (Non-differentiated, 3D alginate microarray, 24 h exposure + 48 h in medium) is 0.00736 mM.

Take `C[C@@H]1C[C@H]2[C@@H]3CCC4=CC(=O)C=C[C@]4(C)[C@@]3(F)[C@@H](O)C[C@]2(C)[C@@]1(O)C(=O)CO` [Dexamethasone, dexamethasone]: the IC50 was 215 µM in data set [3]; 2 mM in data set [4] (Homo sapiens, ReNcell VM); 60 µM in data set [5] (Homo sapiens, ReNcell VM). For the same compound, the effect on viability result in data set [2] (concentrations of up to 100 μM, ref Breier et al. 2008b) is “negligible effect on viability”.

(Values after publication PMC4090259 (Stem cell research, 2014).)
